Assay results from ChEMBL document CHEMBL1811853, “Design and evaluation of 3-aminopyrazolopyridinone kinase inhibitors inspired by the natural product indirubin” (Bioorg Med Chem, 2011).
In brackets after ≈: the same amount, converted by molar mass.

Columns and labels:
[1] = Aqueous solubility of the compound by HPLC analysis; assay type: physicochemical; conditions: water
How it was run: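 Solubility determined by HPLC measurement of the concentration in saturated aqueous solutions of the compounds.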

[2] = Inhibition of PKA at 30 uM by microfluidic mobility shift assay
How it was run: (§1)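 Single-concentration screen, singlicate, 30 uM final (diluted from 1 mM DMSO solutions), fluorescently tagged peptide substrate appropriate to each kinase, ATP at apparent Km for each protein. Phosphorylated and unphosphorylated peptides separated electrophoretically; conversion is the phosphorylated peak area over the sum of both peaks. No-inhibitor and no-ATP controls; H89 reference on each plate.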

[3] = biological target: Mitogen-activated protein kinase 14 (Homo sapiens, UniProt Q16539); test: Inhibition of p38alpha at 30 uM by microfluidic mobility shift assay; how it was run: as §1
Chain of Mitogen-activated protein kinase 14 (Q16539 whole entry): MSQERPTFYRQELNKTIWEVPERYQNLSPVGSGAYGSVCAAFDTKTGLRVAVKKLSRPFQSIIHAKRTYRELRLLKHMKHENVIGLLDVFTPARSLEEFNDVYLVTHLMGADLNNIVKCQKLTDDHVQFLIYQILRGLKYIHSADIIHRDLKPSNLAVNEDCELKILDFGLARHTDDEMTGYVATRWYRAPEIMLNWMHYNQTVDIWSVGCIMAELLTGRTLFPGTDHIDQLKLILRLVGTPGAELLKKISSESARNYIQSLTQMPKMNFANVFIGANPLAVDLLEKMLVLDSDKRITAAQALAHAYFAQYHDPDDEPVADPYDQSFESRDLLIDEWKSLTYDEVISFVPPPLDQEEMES

[4] = biological target: Mitogen-activated protein kinase 1 (Homo sapiens) (UniProt P28482); test: Inhibition of ERK2 at 30 uM by microfluidic mobility shift assay; how it was run: as §1
Chain of Mitogen-activated protein kinase 1 (Homo sapiens) (P28482 whole entry): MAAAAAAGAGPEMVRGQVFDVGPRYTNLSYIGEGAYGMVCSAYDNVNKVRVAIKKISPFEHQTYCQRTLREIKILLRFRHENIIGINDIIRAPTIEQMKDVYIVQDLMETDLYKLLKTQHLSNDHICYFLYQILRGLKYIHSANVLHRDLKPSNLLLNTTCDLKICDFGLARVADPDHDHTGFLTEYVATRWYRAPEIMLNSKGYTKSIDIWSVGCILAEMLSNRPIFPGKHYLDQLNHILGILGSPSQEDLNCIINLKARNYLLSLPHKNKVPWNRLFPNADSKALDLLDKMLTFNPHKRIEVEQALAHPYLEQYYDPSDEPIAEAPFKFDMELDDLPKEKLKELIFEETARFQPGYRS

[5] = biological target: MAP kinase-activated protein kinase 2 (Homo sapiens, UniProt P49137); test: Inhibition of MAPKAPK2 at 30 uM by microfluidic mobility shift assay; how it was run: as §1
[6] = biological target: Mitogen-activated protein kinase 3 (Homo sapiens) (UniProt P27361); test: Inhibition of ERK1 at 30 uM by microfluidic mobility shift assay; how it was run: as §1
Chain of Mitogen-activated protein kinase 3 (Homo sapiens) (P27361 whole entry): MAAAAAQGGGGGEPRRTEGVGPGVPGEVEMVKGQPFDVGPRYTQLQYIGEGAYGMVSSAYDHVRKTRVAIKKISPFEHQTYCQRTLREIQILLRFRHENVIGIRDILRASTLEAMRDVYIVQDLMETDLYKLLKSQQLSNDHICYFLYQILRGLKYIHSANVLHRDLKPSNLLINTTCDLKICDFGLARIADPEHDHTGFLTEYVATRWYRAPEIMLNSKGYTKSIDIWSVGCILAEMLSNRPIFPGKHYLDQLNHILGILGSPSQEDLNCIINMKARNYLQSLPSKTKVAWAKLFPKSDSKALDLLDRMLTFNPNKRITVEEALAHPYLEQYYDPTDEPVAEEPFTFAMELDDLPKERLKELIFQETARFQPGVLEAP

[7] = biological target: RAC-beta serine/threonine-protein kinase (Homo sapiens) (UniProt P31751); test: Inhibition of AKT2 at 30 uM by microfluidic mobility shift assay; how it was run: as §1
Chain of RAC-beta serine/threonine-protein kinase (Homo sapiens) (P31751 whole entry): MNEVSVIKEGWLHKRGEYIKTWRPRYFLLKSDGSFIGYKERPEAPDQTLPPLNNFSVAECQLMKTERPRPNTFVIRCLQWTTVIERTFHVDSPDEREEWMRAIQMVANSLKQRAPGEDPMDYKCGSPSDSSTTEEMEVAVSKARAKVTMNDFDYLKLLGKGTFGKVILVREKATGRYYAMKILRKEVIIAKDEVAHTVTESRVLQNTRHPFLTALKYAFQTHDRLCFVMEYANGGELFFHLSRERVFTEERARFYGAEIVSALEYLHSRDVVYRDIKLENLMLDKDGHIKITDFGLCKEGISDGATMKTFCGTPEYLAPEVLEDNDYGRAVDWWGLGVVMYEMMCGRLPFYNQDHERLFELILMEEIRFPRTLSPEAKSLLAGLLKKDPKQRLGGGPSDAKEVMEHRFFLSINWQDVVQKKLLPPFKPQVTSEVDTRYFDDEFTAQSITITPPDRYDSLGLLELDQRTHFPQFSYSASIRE

[8] = biological target: Tyrosine-protein kinase Lck (Homo sapiens, UniProt P06239); test: Inhibition of LCK at 30 uM by microfluidic mobility shift assay; how it was run: as §1
Chain of Tyrosine-protein kinase Lck (P06239 2-509 limits assumed): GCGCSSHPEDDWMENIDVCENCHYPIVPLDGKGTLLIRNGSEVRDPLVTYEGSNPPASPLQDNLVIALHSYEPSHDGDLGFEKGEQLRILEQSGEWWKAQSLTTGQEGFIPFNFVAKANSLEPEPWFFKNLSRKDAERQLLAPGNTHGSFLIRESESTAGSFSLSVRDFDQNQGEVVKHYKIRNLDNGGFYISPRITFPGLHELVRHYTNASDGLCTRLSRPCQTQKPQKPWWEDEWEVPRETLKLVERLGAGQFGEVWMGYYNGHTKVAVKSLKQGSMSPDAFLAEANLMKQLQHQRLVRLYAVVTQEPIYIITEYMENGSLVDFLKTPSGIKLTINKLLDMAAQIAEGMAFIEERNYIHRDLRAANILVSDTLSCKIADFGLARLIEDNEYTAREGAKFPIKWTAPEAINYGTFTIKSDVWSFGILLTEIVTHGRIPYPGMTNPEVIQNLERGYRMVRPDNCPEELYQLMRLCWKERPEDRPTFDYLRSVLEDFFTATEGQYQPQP

[9] = biological target: RAC-alpha serine/threonine-protein kinase (Homo sapiens) (UniProt P31749); test: Inhibition of AKT1 at 30 uM by microfluidic mobility shift assay; how it was run: as §1
[10] = biological target: Tyrosine-protein kinase Lyn (Homo sapiens, UniProt P07948); test: Inhibition of LYN at 30 uM by microfluidic mobility shift assay; how it was run: as §1
[11] = biological target: Tyrosine-protein kinase Fyn (Homo sapiens, UniProt P06241); test: Inhibition of FYN at 30 uM by microfluidic mobility shift assay; how it was run: as §1
[12] = biological target: Glycogen synthase kinase-3 beta (Homo sapiens) (UniProt P49841); test: Inhibition of GSK3B at 30 uM by microfluidic mobility shift assay; how it was run: as §1
Chain of Glycogen synthase kinase-3 beta (Homo sapiens) (P49841 whole entry, looked up): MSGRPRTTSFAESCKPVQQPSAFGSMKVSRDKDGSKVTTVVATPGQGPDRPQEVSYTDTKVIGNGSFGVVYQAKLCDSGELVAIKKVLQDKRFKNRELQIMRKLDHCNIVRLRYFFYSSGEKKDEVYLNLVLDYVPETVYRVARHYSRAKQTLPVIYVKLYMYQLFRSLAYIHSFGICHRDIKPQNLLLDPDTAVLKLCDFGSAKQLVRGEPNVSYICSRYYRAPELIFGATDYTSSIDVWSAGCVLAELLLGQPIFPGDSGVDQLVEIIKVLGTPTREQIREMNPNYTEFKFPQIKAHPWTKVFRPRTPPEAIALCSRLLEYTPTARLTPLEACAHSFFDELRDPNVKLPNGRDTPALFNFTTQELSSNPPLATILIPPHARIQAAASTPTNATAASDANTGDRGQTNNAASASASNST

[13] = biological target: Ribosomal protein S6 kinase alpha-1 (Homo sapiens) (UniProt Q15418); test: Inhibition of RSK1 at 30 uM by microfluidic mobility shift assay; how it was run: as §1
[14] = biological target: Ribosomal protein S6 kinase alpha-5 (Homo sapiens) (UniProt O75582); test: Inhibition of MSK1 at 30 uM by microfluidic mobility shift assay; how it was run: as §1
[15] = biological target: T1, MAP kinase-activated protein kinase 5 (Homo sapiens) (UniProt Q8IW41); test: Inhibition of PRAK1 at 30 uM by microfluidic mobility shift assay; how it was run: as §1
T1 sequence (whole entry): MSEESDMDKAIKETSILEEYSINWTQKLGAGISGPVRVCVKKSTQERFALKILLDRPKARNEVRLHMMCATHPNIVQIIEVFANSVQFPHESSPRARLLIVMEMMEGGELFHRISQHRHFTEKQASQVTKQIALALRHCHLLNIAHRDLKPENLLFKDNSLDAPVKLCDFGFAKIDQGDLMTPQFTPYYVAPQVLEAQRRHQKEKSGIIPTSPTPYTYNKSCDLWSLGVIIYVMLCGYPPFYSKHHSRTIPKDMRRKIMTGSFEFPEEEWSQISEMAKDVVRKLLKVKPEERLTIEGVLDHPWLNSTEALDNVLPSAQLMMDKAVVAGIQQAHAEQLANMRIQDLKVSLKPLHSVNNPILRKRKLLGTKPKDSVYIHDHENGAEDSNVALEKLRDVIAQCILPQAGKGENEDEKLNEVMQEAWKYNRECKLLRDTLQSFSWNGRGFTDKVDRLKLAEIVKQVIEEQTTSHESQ

[16] = biological target: T2, Aurora kinase A (Homo sapiens) (UniProt O14965); test: Inhibition of AurA at 30 uM by microfluidic mobility shift assay; how it was run: as §1
T2 sequence (whole entry): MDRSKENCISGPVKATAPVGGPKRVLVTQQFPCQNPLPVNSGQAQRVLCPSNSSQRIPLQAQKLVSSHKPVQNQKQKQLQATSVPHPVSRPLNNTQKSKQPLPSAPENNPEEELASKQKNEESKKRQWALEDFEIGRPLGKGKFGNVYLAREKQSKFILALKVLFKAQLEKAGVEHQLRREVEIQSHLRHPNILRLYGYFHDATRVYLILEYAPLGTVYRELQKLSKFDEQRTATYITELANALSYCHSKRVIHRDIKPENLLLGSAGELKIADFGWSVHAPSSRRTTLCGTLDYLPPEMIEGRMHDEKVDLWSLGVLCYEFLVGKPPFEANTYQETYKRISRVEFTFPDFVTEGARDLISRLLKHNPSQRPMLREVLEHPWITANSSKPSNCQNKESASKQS

[17] = biological target: Insulin receptor (Homo sapiens) (UniProt P06213); test: Inhibition of INSR at 30 uM by microfluidic mobility shift assay; how it was run: as §1
Chain of Insulin receptor (Homo sapiens) (P06213 28-758 limits assumed): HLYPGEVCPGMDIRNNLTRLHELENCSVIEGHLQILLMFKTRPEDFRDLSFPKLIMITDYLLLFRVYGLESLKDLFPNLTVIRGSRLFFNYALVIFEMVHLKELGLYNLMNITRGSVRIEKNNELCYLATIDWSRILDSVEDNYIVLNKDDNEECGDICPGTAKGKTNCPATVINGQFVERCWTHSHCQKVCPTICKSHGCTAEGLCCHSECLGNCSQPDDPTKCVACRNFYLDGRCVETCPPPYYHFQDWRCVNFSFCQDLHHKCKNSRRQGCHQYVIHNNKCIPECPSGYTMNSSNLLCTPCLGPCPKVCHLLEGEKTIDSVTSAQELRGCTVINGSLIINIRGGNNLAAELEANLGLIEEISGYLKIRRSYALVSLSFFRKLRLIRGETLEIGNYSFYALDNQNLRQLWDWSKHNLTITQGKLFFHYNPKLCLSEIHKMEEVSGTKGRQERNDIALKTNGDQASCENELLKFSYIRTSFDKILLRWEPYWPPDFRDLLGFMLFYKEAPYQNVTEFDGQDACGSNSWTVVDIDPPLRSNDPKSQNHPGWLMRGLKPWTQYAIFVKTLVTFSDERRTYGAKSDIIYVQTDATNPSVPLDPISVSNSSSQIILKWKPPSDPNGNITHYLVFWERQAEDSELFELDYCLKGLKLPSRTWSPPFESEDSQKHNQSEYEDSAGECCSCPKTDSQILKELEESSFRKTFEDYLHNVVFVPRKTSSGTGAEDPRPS
Chain of Insulin receptor (Homo sapiens) (P06213 763-1382 limits assumed): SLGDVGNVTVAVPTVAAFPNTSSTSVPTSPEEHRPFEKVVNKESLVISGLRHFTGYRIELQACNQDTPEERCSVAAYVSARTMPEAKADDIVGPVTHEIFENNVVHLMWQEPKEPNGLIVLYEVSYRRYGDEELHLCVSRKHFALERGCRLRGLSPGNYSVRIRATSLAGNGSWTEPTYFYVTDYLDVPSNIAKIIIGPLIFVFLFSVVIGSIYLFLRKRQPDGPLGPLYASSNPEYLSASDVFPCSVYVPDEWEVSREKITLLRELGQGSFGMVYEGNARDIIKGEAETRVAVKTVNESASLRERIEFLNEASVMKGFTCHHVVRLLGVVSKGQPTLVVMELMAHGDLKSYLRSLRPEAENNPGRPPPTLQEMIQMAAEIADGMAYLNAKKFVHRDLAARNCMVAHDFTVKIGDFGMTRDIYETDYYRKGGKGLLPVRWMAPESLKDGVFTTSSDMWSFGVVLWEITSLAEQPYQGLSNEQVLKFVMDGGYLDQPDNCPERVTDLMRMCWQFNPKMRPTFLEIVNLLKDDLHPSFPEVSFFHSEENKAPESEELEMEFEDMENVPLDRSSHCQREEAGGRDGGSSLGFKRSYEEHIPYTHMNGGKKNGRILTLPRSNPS

[18] = biological target: Tyrosine-protein kinase ABL1 (Homo sapiens, UniProt P00519); test: Inhibition of ABL at 30 uM by microfluidic mobility shift assay; how it was run: as §1
[19] = biological target: T3, Protein kinase C zeta type (Homo sapiens) (UniProt Q05513); test: Inhibition of PKCz at 30 uM by microfluidic mobility shift assay; how it was run: as §1
T3 sequence (whole entry): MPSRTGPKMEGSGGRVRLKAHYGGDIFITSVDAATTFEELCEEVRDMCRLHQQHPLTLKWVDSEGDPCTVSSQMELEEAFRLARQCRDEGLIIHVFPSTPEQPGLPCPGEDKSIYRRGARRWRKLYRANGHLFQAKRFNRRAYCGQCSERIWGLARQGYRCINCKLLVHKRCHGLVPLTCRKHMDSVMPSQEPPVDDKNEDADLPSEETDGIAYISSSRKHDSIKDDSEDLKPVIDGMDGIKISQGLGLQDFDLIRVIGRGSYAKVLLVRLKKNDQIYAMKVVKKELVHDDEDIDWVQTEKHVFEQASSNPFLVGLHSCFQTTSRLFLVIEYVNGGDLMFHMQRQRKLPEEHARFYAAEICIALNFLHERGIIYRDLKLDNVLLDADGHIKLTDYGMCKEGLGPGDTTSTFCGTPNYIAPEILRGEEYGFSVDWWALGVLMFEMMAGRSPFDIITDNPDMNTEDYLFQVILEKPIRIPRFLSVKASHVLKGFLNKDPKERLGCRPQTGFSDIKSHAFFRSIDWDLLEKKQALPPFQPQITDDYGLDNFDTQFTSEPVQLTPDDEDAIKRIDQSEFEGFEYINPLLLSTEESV

[20] = biological target: Proto-oncogene tyrosine-protein kinase Src (Homo sapiens, UniProt P12931); test: Inhibition of SRC at 30 uM by microfluidic mobility shift assay; how it was run: as §1
Chain of Proto-oncogene tyrosine-protein kinase Src (P12931 2-536 limits assumed): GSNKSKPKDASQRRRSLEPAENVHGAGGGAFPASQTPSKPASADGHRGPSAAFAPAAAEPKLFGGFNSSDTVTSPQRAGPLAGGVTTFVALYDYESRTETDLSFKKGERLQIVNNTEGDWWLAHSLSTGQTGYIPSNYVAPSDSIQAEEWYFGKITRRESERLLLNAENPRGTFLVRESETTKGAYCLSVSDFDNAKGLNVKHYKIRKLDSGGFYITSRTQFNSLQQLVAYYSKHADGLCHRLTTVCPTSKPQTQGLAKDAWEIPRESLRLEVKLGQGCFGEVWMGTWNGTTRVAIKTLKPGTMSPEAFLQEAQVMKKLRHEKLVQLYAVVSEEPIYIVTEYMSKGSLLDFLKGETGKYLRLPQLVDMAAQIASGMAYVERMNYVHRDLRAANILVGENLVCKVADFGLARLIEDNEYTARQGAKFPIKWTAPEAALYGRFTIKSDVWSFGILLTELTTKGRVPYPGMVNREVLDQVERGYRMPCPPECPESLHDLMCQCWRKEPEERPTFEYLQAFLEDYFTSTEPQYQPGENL

[21] = biological target: T4, Serine/threonine-protein kinase Chk1 (Homo sapiens) (UniProt O14757); test: Inhibition of CHK1 at 30 uM by microfluidic mobility shift assay; how it was run: as §1
T4 sequence (whole entry): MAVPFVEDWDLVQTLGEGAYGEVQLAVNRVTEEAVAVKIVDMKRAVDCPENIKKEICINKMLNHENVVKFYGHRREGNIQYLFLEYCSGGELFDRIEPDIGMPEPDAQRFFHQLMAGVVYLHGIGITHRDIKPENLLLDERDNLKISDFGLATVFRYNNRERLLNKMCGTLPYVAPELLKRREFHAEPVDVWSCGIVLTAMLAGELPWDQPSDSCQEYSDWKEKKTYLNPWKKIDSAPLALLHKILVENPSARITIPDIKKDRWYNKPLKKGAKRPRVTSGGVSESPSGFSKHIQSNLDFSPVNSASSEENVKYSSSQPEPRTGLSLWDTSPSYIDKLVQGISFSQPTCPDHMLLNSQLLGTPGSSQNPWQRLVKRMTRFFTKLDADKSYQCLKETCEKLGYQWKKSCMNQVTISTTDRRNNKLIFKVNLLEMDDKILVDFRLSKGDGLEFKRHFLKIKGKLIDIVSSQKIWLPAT

[22] = biological target: Serine/threonine-protein kinase Chk2 (Homo sapiens, UniProt O96017); test: Inhibition of CHK2 at 30 uM by microfluidic mobility shift assay; how it was run: as §1
Chain of Serine/threonine-protein kinase Chk2 (O96017 whole entry): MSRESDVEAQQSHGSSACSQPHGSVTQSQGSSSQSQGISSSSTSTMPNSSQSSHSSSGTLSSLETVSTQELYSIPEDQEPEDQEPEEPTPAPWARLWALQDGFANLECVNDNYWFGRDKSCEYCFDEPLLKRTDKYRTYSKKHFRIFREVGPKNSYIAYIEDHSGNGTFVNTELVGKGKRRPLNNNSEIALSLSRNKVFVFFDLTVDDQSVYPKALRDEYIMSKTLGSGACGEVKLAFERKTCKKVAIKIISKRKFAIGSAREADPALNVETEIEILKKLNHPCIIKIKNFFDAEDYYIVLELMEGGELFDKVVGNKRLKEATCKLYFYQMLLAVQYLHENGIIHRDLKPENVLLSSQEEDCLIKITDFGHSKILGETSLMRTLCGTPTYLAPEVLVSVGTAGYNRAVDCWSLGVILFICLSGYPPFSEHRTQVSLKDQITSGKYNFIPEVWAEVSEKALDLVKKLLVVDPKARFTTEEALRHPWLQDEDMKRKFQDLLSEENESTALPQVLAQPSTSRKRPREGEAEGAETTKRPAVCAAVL

[23] = biological target: T5, Serine/threonine-protein kinase D2 (Homo sapiens) (UniProt Q9BZL6); test: Inhibition of PKD2 at 30 uM by microfluidic mobility shift assay; how it was run: as §1
T5 sequence (whole entry): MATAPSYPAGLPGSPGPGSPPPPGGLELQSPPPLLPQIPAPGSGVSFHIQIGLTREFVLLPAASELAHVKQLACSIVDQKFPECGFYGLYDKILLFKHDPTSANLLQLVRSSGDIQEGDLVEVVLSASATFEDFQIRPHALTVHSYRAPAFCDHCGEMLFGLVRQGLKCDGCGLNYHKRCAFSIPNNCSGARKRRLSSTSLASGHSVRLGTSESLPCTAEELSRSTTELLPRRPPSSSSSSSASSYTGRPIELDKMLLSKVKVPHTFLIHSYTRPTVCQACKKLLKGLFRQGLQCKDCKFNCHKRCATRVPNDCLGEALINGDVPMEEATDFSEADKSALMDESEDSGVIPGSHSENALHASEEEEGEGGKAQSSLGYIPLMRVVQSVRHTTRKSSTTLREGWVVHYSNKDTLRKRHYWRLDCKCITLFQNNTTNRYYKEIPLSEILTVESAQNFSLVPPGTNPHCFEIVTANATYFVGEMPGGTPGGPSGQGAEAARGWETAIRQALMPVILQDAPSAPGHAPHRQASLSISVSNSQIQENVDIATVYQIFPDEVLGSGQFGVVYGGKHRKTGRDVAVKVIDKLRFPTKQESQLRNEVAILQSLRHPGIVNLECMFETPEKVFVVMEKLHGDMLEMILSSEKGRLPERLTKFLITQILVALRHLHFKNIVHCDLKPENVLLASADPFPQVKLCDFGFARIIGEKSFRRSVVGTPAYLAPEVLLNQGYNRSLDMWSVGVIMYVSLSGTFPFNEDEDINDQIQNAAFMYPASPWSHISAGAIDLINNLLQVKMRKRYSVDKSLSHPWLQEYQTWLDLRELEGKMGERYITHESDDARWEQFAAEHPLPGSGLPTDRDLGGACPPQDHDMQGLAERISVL

SMILES	inhibition [2]	inhibition [3]	inhibition [4]	inhibition [5]	inhibition [6]	inhibition [7]	inhibition [8]	inhibition [9]	inhibition [10]	inhibition [11]	inhibition [12]	inhibition [13]	inhibition [14]	inhibition [15]	inhibition [16]	inhibition [17]	inhibition [18]	inhibition [20]	inhibition [21]	inhibition [22]	also measured
Nc1n[nH]c2cc(C3CCNCC3)[nH]c(=O)c12																					solubility [1]: 2340 µg/mL (≈ 10 mM)
CC(C)(C)c1cc2[nH]nc(N)c2c(=O)[nH]1	75%	3%	4%	39%	12%	4%	40%	3%	40%	48%	41%	22%	65%	1%	34%	14%	14%	58%	12%	21%	inhibition [19]: -9%
Cc1cc2nc(-c3ccccc3)nc(N)c2c(=O)[nH]1	50%	7%	11%	22%	10%	2%	45%	7%	23%	32%	86%	14%	15%	5%	34%	5%	39%	40%	3%	4%	inhibition [23]: 5%
COCCNc1nc(C)cc2nn(-c3ccccc3)c(N)c12	1%	3%	-1%	3%	3%	2%	0%	3%	6%	-3%	10%	2%	3%	2%	32%	1%	4%	2%	0%	4%	inhibition [23]: -1%
Cc1cc2c(c(N)nn2C)c(N2CCOCC2)n1	-2%	2%	-1%	-2%	4%	12%	10%	-8%	17%	9%	8%	1%	4%	5%	17%	3%	15%	7%	-5%	3%	inhibition [23]: -4%
Nc1n[nH]c2cc(CC3CCNCC3)[nH]c(=O)c12	71%	3%	-2%	35%	4%	6%	4%	13%	-1%	-3%	4%	11%	62%	3%	5%	1%	7%	4%	16%	7%	inhibition [23]: -6%
Cc1cc2c(cn1)c(N)nn2C	1%	2%	2%	-2%	6%	-2%	4%	0%	1%	2%	6%	1%	-2%	9%	3%	-3%	2%	3%	10%	3%	inhibition [23]: -3%
